ChEMBL document CHEMBL3603808, “Discovery and structure of a new inhibitor scaffold of the autophagy initiating kinase ULK1” (Bioorg Med Chem, 2015)

Experiments:
[1] = target: High affinity nerve growth factor receptor (Homo sapiens) (UniProt P04629); assay: Inhibition of TRKA (unknown origin) at 2 uM by radioactive filter-binding assay
In short: (§1)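 Panel profiling of one compound against 50 kinases, carried out in duplicate at the International Centre for Protein Kinase Profiling. Radioactive filter-binding format.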

[2] = target: Interleukin-1 receptor-associated kinase 4 (Homo sapiens) (UniProt Q9NWZ3); assay: Inhibition of IRAK4 (unknown origin) at 2 uM by radioactive filter-binding assay; in short: as §1
Chain of Interleukin-1 receptor-associated kinase 4 (Homo sapiens) (Q9NWZ3 whole entry): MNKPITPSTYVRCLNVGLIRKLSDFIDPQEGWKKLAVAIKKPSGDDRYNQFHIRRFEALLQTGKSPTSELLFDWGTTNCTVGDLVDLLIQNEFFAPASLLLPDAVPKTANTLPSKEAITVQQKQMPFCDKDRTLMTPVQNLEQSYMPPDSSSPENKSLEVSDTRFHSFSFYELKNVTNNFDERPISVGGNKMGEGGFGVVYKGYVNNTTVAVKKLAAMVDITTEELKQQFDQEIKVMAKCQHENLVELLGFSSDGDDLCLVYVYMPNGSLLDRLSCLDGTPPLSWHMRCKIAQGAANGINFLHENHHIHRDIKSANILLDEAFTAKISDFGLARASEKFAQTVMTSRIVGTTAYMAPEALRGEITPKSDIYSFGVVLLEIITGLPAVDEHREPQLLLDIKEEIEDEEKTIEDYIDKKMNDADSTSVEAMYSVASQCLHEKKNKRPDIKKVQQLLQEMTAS

[3] = target: Calcium/calmodulin-dependent protein kinase kinase 2 (Homo sapiens) (UniProt Q96RR4); assay: Inhibition of CAMKKB (unknown origin) at 2 uM by radioactive filter-binding assay; in short: as §1
Chain of Calcium/calmodulin-dependent protein kinase kinase 2 (Homo sapiens) (Q96RR4 2-588 limits assumed): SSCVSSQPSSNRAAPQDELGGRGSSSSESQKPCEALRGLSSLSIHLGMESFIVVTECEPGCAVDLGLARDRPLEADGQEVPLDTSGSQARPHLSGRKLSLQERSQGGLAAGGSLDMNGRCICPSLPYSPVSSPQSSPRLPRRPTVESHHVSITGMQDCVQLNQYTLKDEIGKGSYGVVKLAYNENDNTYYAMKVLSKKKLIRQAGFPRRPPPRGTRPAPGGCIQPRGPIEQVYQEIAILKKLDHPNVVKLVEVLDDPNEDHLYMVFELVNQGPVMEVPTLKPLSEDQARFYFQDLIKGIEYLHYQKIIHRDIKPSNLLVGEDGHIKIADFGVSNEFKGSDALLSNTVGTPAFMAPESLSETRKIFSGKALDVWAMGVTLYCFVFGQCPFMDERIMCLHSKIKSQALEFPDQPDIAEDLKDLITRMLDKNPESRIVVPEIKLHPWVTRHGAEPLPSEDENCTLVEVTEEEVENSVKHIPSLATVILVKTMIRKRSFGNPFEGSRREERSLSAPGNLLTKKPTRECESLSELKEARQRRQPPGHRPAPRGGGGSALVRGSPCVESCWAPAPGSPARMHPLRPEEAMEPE

[4] = target: Ribosomal protein S6 kinase alpha-1 (Homo sapiens) (UniProt Q15418); assay: Inhibition of RSK1 (unknown origin) at 2 uM by radioactive filter-binding assay; in short: as §1
Chain of Ribosomal protein S6 kinase alpha-1 (Homo sapiens) (Q15418 whole entry): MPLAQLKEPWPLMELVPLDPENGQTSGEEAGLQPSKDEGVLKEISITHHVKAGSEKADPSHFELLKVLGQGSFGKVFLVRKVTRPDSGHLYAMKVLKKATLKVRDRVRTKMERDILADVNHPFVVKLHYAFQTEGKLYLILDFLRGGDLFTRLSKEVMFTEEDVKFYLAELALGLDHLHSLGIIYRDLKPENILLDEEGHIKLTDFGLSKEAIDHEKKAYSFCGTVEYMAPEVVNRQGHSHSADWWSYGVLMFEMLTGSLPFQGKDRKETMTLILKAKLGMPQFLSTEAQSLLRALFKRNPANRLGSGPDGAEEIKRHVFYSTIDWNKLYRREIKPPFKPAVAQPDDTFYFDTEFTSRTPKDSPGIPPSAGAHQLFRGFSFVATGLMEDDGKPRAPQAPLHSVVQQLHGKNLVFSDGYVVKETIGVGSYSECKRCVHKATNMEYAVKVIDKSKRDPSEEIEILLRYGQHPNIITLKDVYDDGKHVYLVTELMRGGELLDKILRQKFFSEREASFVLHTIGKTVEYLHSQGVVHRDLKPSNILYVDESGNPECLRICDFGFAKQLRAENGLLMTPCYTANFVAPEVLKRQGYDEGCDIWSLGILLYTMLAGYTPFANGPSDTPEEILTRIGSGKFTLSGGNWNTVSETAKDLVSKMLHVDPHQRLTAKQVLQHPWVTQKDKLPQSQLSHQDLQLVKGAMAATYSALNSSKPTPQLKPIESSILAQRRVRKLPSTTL

[5] = target: Dual specificity tyrosine-phosphorylation-regulated kinase 1A (Homo sapiens) (UniProt Q13627); assay: Inhibition of DYRK1A (unknown origin) at 250 nM by radioactive filter-binding assay; in short: as §1
[6] = target: Ribosomal protein S6 kinase alpha-1 (Homo sapiens) (UniProt Q15418); assay: Inhibition of RSK1 (unknown origin) at 250 nM by radioactive filter-binding assay; in short: as §1
[7] = target: High affinity nerve growth factor receptor (Homo sapiens) (UniProt P04629); assay: Inhibition of TRKA (unknown origin) at 250 nM by radioactive filter-binding assay; in short: as §1
[8] = target: Tyrosine-protein kinase SYK (Homo sapiens) (UniProt P43405); assay: Inhibition of SYK (unknown origin) at 250 nM by radioactive filter-binding assay; in short: as §1
[9] = target: Casein kinase I isoform delta (Homo sapiens) (UniProt P48730); assay: Inhibition of CK1delta (unknown origin) at 250 nM by radioactive filter-binding assay; in short: as §1
Chain of Casein kinase I isoform delta (Homo sapiens) (P48730 whole entry, looked up, canonical isoform): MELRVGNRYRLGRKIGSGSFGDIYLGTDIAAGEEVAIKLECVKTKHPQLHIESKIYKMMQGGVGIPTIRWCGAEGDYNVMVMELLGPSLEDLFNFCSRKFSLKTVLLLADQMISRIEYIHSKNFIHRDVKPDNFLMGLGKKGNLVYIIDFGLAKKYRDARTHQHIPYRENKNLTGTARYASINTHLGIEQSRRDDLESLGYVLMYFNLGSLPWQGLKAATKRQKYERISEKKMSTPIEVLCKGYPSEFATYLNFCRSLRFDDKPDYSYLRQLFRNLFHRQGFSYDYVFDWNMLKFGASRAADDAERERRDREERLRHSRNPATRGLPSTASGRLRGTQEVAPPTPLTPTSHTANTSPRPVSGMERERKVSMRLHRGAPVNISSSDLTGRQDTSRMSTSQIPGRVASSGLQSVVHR

[10] = target: Serine/threonine-protein kinase Chk2 (Homo sapiens) (UniProt O96017); assay: Inhibition of CHK2 (unknown origin) at 250 nM by radioactive filter-binding assay; in short: as §1
Chain of Serine/threonine-protein kinase Chk2 (Homo sapiens) (O96017 whole entry): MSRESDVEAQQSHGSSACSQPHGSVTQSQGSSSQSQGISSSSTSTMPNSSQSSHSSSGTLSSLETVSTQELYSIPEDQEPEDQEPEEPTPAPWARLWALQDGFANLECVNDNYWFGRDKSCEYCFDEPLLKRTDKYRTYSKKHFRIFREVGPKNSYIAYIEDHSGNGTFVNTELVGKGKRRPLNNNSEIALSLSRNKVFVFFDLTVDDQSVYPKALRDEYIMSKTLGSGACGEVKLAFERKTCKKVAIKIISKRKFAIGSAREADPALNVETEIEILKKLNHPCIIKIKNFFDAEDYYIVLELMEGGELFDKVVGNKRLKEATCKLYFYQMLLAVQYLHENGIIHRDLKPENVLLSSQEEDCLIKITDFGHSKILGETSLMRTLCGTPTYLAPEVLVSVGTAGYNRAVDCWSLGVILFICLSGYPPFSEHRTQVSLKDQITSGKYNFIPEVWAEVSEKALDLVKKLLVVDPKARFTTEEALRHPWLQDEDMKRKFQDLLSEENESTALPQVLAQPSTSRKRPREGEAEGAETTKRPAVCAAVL

[11] = target: Glycogen synthase kinase-3 beta (Homo sapiens) (UniProt P49841); assay: Inhibition of GSK3beta (unknown origin) at 250 nM by radioactive filter-binding assay; in short: as §1
Chain of Glycogen synthase kinase-3 beta (Homo sapiens) (P49841 whole entry, looked up): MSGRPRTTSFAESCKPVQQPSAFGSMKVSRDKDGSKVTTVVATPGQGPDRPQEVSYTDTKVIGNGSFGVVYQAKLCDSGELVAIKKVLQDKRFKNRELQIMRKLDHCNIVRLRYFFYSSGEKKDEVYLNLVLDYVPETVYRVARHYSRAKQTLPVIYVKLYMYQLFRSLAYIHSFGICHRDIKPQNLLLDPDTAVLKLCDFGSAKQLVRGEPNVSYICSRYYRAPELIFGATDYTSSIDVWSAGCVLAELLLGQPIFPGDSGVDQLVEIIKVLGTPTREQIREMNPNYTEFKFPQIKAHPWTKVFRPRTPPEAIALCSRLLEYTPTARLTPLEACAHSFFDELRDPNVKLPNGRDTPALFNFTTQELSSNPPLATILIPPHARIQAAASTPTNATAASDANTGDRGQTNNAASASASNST

[12] = target: MAP/microtubule affinity-regulating kinase 3 (Homo sapiens) (UniProt P27448); assay: Inhibition of MARK3 (unknown origin) at 250 nM by radioactive filter-binding assay; in short: as §1
[13] = target: Mitogen-activated protein kinase kinase kinase 11 (Homo sapiens) (UniProt Q16584); assay: Inhibition of MLK3 (unknown origin) at 250 nM by radioactive filter-binding assay; in short: as §1
[14] = target: Vascular endothelial growth factor receptor (Homo sapiens) (UniProt P17948+P35916+P35968); assay: Inhibition of VEGFR (unknown origin) at 250 nM by radioactive filter-binding assay; format: protein assay; in short: as §1
[15] = target: Proto-oncogene tyrosine-protein kinase Src (Homo sapiens) (UniProt P12931); assay: Inhibition of SRC (unknown origin) at 250 nM by radioactive filter-binding assay; in short: as §1
Chain of Proto-oncogene tyrosine-protein kinase Src (Homo sapiens) (P12931 2-536 limits assumed): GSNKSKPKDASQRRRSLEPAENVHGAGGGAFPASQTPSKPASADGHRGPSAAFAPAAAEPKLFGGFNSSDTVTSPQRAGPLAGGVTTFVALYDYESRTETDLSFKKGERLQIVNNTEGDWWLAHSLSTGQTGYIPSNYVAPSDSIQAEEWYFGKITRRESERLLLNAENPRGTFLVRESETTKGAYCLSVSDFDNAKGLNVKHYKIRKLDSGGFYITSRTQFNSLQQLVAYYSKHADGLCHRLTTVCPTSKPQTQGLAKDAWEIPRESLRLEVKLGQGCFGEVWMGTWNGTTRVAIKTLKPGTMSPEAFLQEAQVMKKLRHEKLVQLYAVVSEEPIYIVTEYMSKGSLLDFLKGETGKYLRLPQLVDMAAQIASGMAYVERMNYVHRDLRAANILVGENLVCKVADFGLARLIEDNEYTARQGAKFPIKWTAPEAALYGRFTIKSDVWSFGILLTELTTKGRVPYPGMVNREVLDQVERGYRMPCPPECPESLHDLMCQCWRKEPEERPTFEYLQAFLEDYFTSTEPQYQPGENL

Chain of High affinity nerve growth factor receptor (Homo sapiens) (P04629 33-796 limits assumed): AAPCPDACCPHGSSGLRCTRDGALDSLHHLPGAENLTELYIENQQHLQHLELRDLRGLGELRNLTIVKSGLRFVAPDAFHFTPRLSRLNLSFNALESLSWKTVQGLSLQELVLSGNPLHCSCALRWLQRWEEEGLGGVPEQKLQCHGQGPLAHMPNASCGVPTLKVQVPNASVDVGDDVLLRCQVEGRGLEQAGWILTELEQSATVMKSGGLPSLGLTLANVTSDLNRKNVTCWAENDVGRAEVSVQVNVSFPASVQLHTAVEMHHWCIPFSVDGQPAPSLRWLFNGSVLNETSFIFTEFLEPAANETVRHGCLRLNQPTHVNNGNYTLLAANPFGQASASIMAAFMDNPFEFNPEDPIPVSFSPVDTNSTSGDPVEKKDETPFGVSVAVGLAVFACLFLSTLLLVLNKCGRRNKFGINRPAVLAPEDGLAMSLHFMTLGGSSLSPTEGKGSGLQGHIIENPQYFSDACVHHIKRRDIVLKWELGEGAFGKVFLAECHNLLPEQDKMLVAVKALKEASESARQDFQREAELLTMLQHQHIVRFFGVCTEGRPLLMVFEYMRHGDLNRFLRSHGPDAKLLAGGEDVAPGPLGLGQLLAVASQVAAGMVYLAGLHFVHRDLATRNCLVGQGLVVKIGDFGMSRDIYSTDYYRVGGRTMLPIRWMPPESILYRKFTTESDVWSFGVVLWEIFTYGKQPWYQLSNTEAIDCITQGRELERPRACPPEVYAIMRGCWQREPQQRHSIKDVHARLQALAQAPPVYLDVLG

| inhibition [1] [%] | inhibition [2] [%] | inhibition [3] [%] | inhibition [4] [%] | inhibition [5] [%] | inhibition [6] [%] | inhibition [7] [%] | inhibition [8] [%] | inhibition [9] [%] | inhibition [10] [%] | inhibition [11] [%] | inhibition [12] [%] | inhibition [13] [%] | inhibition [14] [%] | inhibition [15] [%] | SMILES |
| --- | --- | --- | --- | --- | --- | --- | --- | --- | --- | --- | --- | --- | --- | --- | --- |
| > 80 | > 80 | > 80 | > 80 | – | – | – | – | – | – | – | – | – | – | – | NCCCNc1nc(Nc2cccc(NC(=O)N3CCCC3)c2)ncc1I |
| – | – | – | – | > 80 | > 80 | > 80 | > 80 | > 80 | > 80 | > 80 | > 80 | > 80 | > 80 | > 80 | c1ccc2c(Nc3cc(C4CCC4)[nH]n3)nc(Nc3ccc4[nH]cnc4c3)nc2c1 |
